Activity calls are given as the source filed them. No cut-off for these calls is given here.
Experiments:
Type in all cases: functional
Cortical neurone [1] = experiment: Increase in BDNF eIV-IX mRNA expression in rat cortical neurons at 10 uM after 3 hrs by RT-PCR analysis in presence of ERK1/2 inhibitor U0126
Cortical neurone [2] = experiment: Increase in neurite length in rat cortical neurons at 10 uM after 6 hrs by anti-GFP and anti-MAP2-based fluorescence microscopy
Summary of the method: (§1)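 E17 rat cortical neurons GFP-transfected at 4 days in culture, drug-treated for 6 h at day 6, then fixed and stained with anti-GFP/anti-MAP2 and Alexa488/594 secondaries plus DAPI. Under fluorescence microscopy, all neurites arising from the cell body were traced within a 400 µm diameter and their total length measured; n = 3.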

Cortical neurone [3] = experiment: Increase in BDNF eIV-IX mRNA expression in rat cortical neurons at 10 uM up to 24 hrs by RT-PCR analysis
Summary of the method: (§2)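 Primary cortical neurons from E17 Sprague–Dawley rat embryos, seeded at 2.5 × 10⁶ cells per polyethylenimine-coated 35 mm dish. Compound added for 3 h (time course 0–24 h at 10 µM). Total RNA extracted with acid guanidine phenol-chloroform and DNase I-treated, then reverse transcribed. Bdnf exon IV-IX mRNA measured by real-time PCR against plasmid standard curves and normalized to Gapdh. Reported as ratio to untreated control; n = 3–4.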

Cortical neurone [4] = experiment: Increase in BDNF eIV-IX mRNA expression in rat cortical neurons at 10 uM after 3 hrs by RT-PCR analysis in presence of VSSC antagonist TTX
Cortical neurone [5] = experiment: Increase in BDNF eIV-IX mRNA expression in rat cortical neurons at 10 uM after 3 hrs by RT-PCR analysis; summary of the method: as §2
Cortical neurone [6] = experiment: Increase in BDNF eIV-IX mRNA expression in rat cortical neurons at 10 uM by RT-PCR analysis; settings: TDE = time-dependent effect; summary of the method: as §2
Cortical neurone [7] = experiment: Increase in BDNF eIV-IX mRNA expression in rat cortical neurons at 10 uM at 6 hrs by RT-PCR analysis; summary of the method: as §2
Cortical neurone [8] = experiment: Increase in BDNF eIV-IX mRNA expression in rat cortical neurons at 10 uM after 3 hrs by RT-PCR analysis in presence of L-type voltage calcium channel blocker nicradipine
Cortical neurone [9] = experiment: Increase in neurite crossings in rat cortical neurons at 10 uM after 6 hrs by Sholl analysis
Summary of the method: (§3)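 E17 rat cortical neurons transfected with a GFP expression vector by calcium phosphate at 4 days in culture. At day 6, treated for 6 h, then fixed in 4% formaldehyde/4% sucrose and immunostained for GFP and MAP2. Sholl analysis counted neurite intersections with concentric circles of 20–200 µm radius at 20 µm intervals around the cell body. Cells were not preselected; n = 3.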

Cortical neurone [10] = experiment: Increase in BDNF eIV-IX mRNA expression in rat cortical neurons at 10 uM after 3 hrs by RT-PCR analysis in presence of NMDA receptor antagonist APV
Cortical neurone [11] = experiment: Increase in neurite crossings in rat cortical neurons at 1 uM after 6 hrs by Sholl analysis; summary of the method: as §3
Cortical neurone [12] = experiment: Increase in BDNF eIV-IX mRNA expression in rat cortical neurons at 1 uM after 3 hrs by RT-PCR analysis; summary of the method: as §2
Cortical neurone [13] = experiment: Increase in neurite length in rat cortical neurons at 1 uM after 6 hrs by anti-GFP and anti-MAP2-based fluorescence microscopy; summary of the method: as §1
Cortical neurone [14] = experiment: Increase in BDNF eIV-IX mRNA expression in rat cortical neurons after 3 hrs by RT-PCR analysis; summary of the method: as §2

## C#C[C@@H](OC(=O)[C@@H]1[C@H](C=C(Br)Br)C1(C)C)c1cccc(Oc2ccccc2)c1
Cortical neurone [1]
  Activity: inactive
Cortical neurone [2]
  Activity: Active
Cortical neurone [3]
  Activity: Active
Cortical neurone [4]
  Activity: inactive
Cortical neurone [5]
  Activity: Active
Cortical neurone [6]
  Activity: tde
Cortical neurone [7]
  Activity: inactive
Cortical neurone [8]
  Activity: inactive
Cortical neurone [9]
  Activity: Active
Cortical neurone [10]
  Activity: Active

## CCC#C[C@@H](OC(=O)[C@@H]1[C@H](C=C(Br)Br)C1(C)C)c1cccc(Oc2ccccc2)c1
Cortical neurone [5]
  Activity: Active

## CC1(C)[C@H](C(=O)O[C@H](C#N)c2cccc(Oc3ccccc3)c2)[C@@H]1C=C(Br)Br
Cortical neurone [11]
  Activity: Active
Cortical neurone [12]
  Activity: Active
Cortical neurone [5]
  Activity: Active
Cortical neurone [13]
  Activity: Active

## CC#C[C@@H](OC(=O)[C@@H]1[C@H](C=C(Br)Br)C1(C)C)c1cccc(Oc2ccccc2)c1
Cortical neurone [5]
  Activity: Active

## CC1(C)[C@H](C(=O)O[C@H](C#CI)c2cccc(Oc3ccccc3)c2)[C@@H]1C=C(Br)Br
Cortical neurone [14]
  Activity: Dose-dependent effect
Cortical neurone [5]
  Activity: Active

## CC1(C)[C@H](C(=O)O[C@H](C#CCC(F)(F)F)c2cccc(Oc3ccccc3)c2)[C@@H]1C=C(Br)Br
Cortical neurone [5]
  Activity: Active

## CC1(C)[C@H](C(=O)O[C@H](C#CCl)c2cccc(Oc3ccccc3)c2)[C@@H]1C=C(Br)Br
Cortical neurone [14]
  Activity: Dose-dependent effect
Cortical neurone [5]
  Activity: Active

## CC1(C)[C@H](C(=O)O[C@H](C#CBr)c2cccc(Oc3ccccc3)c2)[C@@H]1C=C(Br)Br
Cortical neurone [14]
  Activity: Dose-dependent effect
Cortical neurone [5]
  Activity: Active

Reference: ChEMBL document CHEMBL2016530, “Synthesis and biological evaluation of pyrethroid insecticide-derivatives as a chemical inducer for Bdnf mRNA expression in neurons” (Bioorg Med Chem, 2012)
